ChEMBL document CHEMBL3864185, “Identification of N-(2-Phenoxyethyl)imidazo[1,2-a]pyridine-3-carboxamides as New Antituberculosis Agents” (ACS Med Chem Lett, 2016)
In brackets after ≈: the same amount, converted by molar mass.

Assays:
[1] = system: Mycobacterium tuberculosis; experiment: Antimycobacterial activity against drug-sensitive Mycobacterium tuberculosis H37Rv ATCC 27294 after 7 days by microplate alamar blue assay; type: functional; conditions: H37Rv ATCC 27294, 168 h
Method in brief: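 Microplate Alamar Blue Assay against M. tuberculosis H37Rv ATCC 27294, read by fluorescence. MIC was the lowest concentration that reduced fluorescence by >90% relative to the mean of replicate bacterium-only controls.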

[2] = system: Staphylococcus aureus; experiment: Antibacterial activity against methicillin-resistant Staphylococcus aureus 12-2 after 18 to 24 hrs by NCCLS M100-S11 based assay; type: functional
Method in brief: (§1)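 Broth MIC set up per NCCLS M100-S11. Plates were incubated at 35 °C for 18–24 h. MIC was the lowest concentration that inhibited visible bacterial growth, i.e. complete growth inhibition.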

[3] = system: Staphylococcus aureus; experiment: Antibacterial activity against Staphylococcus aureus ATCC 25923 after 18 to 24 hrs by NCCLS M100-S11 based assay; type: functional
[4] = system: Staphylococcus epidermidis; experiment: Antibacterial activity against methicillin-resistant Staphylococcus epidermidis 12-6 after 18 to 24 hrs by NCCLS M100-S11 based assay; type: functional; method in brief: as §1
[5] = system: Streptococcus pneumoniae; experiment: Antibacterial activity against Streptococcus pneumoniae ATCC 49619 after 18 to 24 hrs by NCCLS M100-S11 based assay; type: functional
[6] = system: Klebsiella pneumoniae; experiment: Antibacterial activity against Klebsiella pneumoniae 12-1 after 18 to 24 hrs by NCCLS M100-S11 based assay; type: functional
[7] = system: Staphylococcus aureus; experiment: Antibacterial activity against methicillin-sensitive Staphylococcus aureus 12-1 after 18 to 24 hrs by NCCLS M100-S11 based assay; type: functional
[8] = system: Staphylococcus epidermidis; experiment: Antibacterial activity against methicillin-sensitive Staphylococcus epidermidis 12-1 after 18 to 24 hrs by NCCLS M100-S11 based assay; type: functional
[9] = system: Pseudomonas aeruginosa; experiment: Antibacterial activity against Pseudomonas aeruginosa 12-12 after 18 to 24 hrs by NCCLS M100-S11 based assay; type: functional
[10] = system: Escherichia coli; experiment: Antibacterial activity against Escherichia coli ATCC 25922 after 18 to 24 hrs by NCCLS M100-S11 based assay; type: functional
[11] = system: Mus musculus; experiment: Acute toxicity in mouse assessed as mortality at 50 to 100 mg/kg, iv administered as single dose measured up to 7 days post dose; type: organism-based; conditions: in vivo, 168 h
Method in brief: (§2)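 Single dose given intravenously to mice (50 and 100 mg/kg) or orally to rats (500 and 1000 mg/kg).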

[12] = Half life in rat at 25 mg/kg, po administered as single dose; type: ADME, organism-based; conditions: in vivo
Method in brief: (§3)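 Rats given one oral dose of 25 mg/kg; n = 6 animals, values as mean ± SD. Plasma profile gave Cmax, Tmax, AUC from zero to infinity, elimination half-life, mean residence time, apparent clearance (CL/F) and apparent volume of distribution (Vd/F).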

[13] = Mean residence time in rat at 25 mg/kg, po administered as single dose; type: ADME, organism-based; conditions: in vivo; method in brief: as §3
[14] = AUC (0 to infinity) in rat at 25 mg/kg, po administered as single dose; type: ADME, organism-based; parameters: dose 25 mg/kg, route oral, time infinity; conditions: in vivo; method in brief: as §3
[15] = Apparent volume of distribution in rat at 25 mg/kg, po administered as single dose; type: ADME, organism-based; conditions: in vivo; method in brief: as §3
[16] = Cmax in rat at 25 mg/kg, po administered as single dose; type: ADME, organism-based; parameters: dose 25 mg/kg, route oral; conditions: in vivo; method in brief: as §3
[17] = system: Rattus norvegicus; experiment: Acute toxicity in rat assessed as mortality at 1000 mg/kg, po administered as single dose measured up to 7 days post dose; type: organism-based; conditions: in vivo, 168 h; method in brief: as §2
[18] = Tmax in rat at 25 mg/kg, po administered as single dose; type: ADME, organism-based; conditions: in vivo; method in brief: as §3
[19] = Apparent clearance in rat at 25 mg/kg, po administered as single dose; type: ADME, organism-based; conditions: in vivo; method in brief: as §3
[20] = system: Rattus norvegicus; experiment: Acute toxicity in rat assessed as mortality at 500 mg/kg, po administered as single dose measured up to 7 days post dose; type: organism-based; conditions: in vivo, 168 h; method in brief: as §2

Cc1ccn2c(C(=O)NCCOc3ccccc3[N+](=O)[O-])c(C)nc2c1
MIC90 [1]: 0.5 µg/mL (≈ 1.41 µM)

Cc1ccc2nc(C)c(C(=O)NCCOc3ccc(Cl)cc3)n2c1
MIC [2]: > 32 µg/mL | MIC [3]: > 32 µg/mL | MIC [4]: > 32 µg/mL | MIC [5]: > 32 µg/mL | MIC [6]: > 32 µg/mL | MIC90 [1]: 0.03 µg/mL (≈ 0.0873 µM) | MIC [7]: > 32 µg/mL | MIC [8]: > 32 µg/mL | MIC [9]: > 32 µg/mL | MIC [10]: > 32 µg/mL

Cc1ccc(OCCNC(=O)c2c(C)nc3cc(C)ccn23)cc1
MIC90 [1]: 0.673 µg/mL (≈ 2.08 µM)

Cc1ccn2c(C(=O)NCCOc3ccc(Br)cc3)c(C)nc2c1
MIC90 [1]: 0.463 µg/mL (≈ 1.19 µM)

Cc1ccc(OCCNC(=O)c2c(C)nc3ccc(C)cn23)cc1
MIC90 [1]: 0.204 µg/mL (≈ 0.631 µM)

COc1ccccc1OCCNC(=O)c1c(C)nc2cc(C)ccn12
MIC90 [1]: 2 µg/mL (≈ 5.89 µM)

Cc1ccc2nc(C)c(C(=O)NCCNc3ccc(Br)cc3)n2c1
MIC90 [1]: 0.25 µg/mL (≈ 0.646 µM)

Cc1ccn2c(C(=O)NCCOc3ccccc3)c(C)nc2c1
MIC90 [1]: 0.935 µg/mL (≈ 3.02 µM)

Cc1cccc(OCCNC(=O)c2c(C)nc3cc(C)ccn23)c1
MIC90 [1]: 0.329 µg/mL (≈ 1.02 µM)

Cc1ccn2c(C(=O)NCCOc3ccc(-c4ccccc4)cc3)c(C)nc2c1
MIC90 [1]: 0.518 µg/mL (≈ 1.34 µM)

Cc1ccn2c(C(=O)NCCOc3ccc(Cl)cc3)c(C)nc2c1
MIC90 [1]: 2 µg/mL (≈ 5.82 µM)

Cc1cccc(OCCNC(=O)c2c(C)nc3ccc(C)cn23)c1
MIC [2]: > 32 µg/mL | MIC [3]: > 32 µg/mL | MIC [4]: > 32 µg/mL | MIC [5]: > 32 µg/mL | MIC [6]: > 32 µg/mL | MIC90 [1]: 0.029 µg/mL (≈ 0.0897 µM) | MIC [7]: > 32 µg/mL | MIC [8]: > 32 µg/mL | MIC [9]: > 32 µg/mL | MIC [10]: > 32 µg/mL

Cc1ccc2nc(C)c(C(=O)NCCOc3ccc(Br)cc3)n2c1
Activity [11]: Non-Toxic | MIC [2]: > 32 µg/mL | MIC [3]: > 32 µg/mL | MIC [4]: > 32 µg/mL | MIC [5]: > 32 µg/mL | half-life [12]: 90 min | MRT [13]: 96 min | MIC [6]: > 32 µg/mL | AUC(0-inf) [14]: 288 ng·h/mL | Vd/F [15]: 186 L/kg | MIC90 [1]: 0.027 µg/mL (≈ 0.0695 µM) | Cmax [16]: 225 ng/mL | Activity [17]: Non-Toxic | Tmax [18]: 30 min | CL/F [19]: 1440 mL/min/kg | MIC [7]: > 32 µg/mL | Activity [20]: Non-Toxic | MIC [8]: > 32 µg/mL | MIC [9]: > 32 µg/mL | MIC [10]: > 32 µg/mL

COc1ccccc1OCCNC(=O)c1c(C)nc2ccc(C)cn12
MIC90 [1]: 0.401 µg/mL (≈ 1.18 µM)

COc1ccc(OCCNC(=O)c2c(C)nc3cc(C)ccn23)cc1
MIC90 [1]: 2 µg/mL (≈ 5.89 µM)

Cc1ccc2nc(C)c(C(=O)NCCOc3ccc([N+](=O)[O-])cc3)n2c1
MIC90 [1]: 0.245 µg/mL (≈ 0.691 µM)

Cc1ccn2c(C(=O)NCCOc3ccccc3C)c(C)nc2c1
MIC90 [1]: 0.231 µg/mL (≈ 0.714 µM)

Cc1ccn2c(C(=O)NCCOc3ccc(F)cc3)c(C)nc2c1
MIC90 [1]: 2 µg/mL (≈ 6.11 µM)

Cc1ccc2nc(C)c(C(=O)NCCOc3ccc(F)cc3)n2c1
MIC90 [1]: 0.146 µg/mL (≈ 0.446 µM)

Cc1ccn2c(C(=O)NCCOc3cccc([N+](=O)[O-])c3)c(C)nc2c1
MIC90 [1]: 0.5 µg/mL (≈ 1.41 µM)

Cc1ccn2c(C(=O)NCCOc3ccc([N+](=O)[O-])cc3)c(C)nc2c1
MIC90 [1]: 4 µg/mL (≈ 11.3 µM)

COc1cccc(OCCNC(=O)c2c(C)nc3ccc(C)cn23)c1
Activity [11]: Non-Toxic | MIC [2]: > 32 µg/mL | MIC [3]: > 32 µg/mL | MIC [4]: > 32 µg/mL | MIC [5]: > 32 µg/mL | half-life [12]: 67.2 min | MRT [13]: 42.6 min | MIC [6]: > 32 µg/mL | AUC(0-inf) [14]: 214 ng·h/mL | Vd/F [15]: 188 L/kg | MIC90 [1]: 0.03 µg/mL (≈ 0.0884 µM) | Cmax [16]: 351 ng/mL | Tmax [18]: 10.2 min | CL/F [19]: 1940 mL/min/kg | MIC [7]: > 32 µg/mL | Activity [20]: Non-Toxic | MIC [8]: > 32 µg/mL | MIC [9]: > 32 µg/mL | MIC [10]: > 32 µg/mL

Cc1ccc2nc(C)c(C(=O)NCCOc3ccccc3[N+](=O)[O-])n2c1
MIC90 [1]: 0.303 µg/mL (≈ 0.855 µM)

Cc1ccc2nc(C)c(C(=O)NCCOc3ccccc3C)n2c1
MIC [2]: > 32 µg/mL | MIC [3]: > 32 µg/mL | MIC [4]: > 32 µg/mL | MIC [5]: > 32 µg/mL | MIC [6]: > 32 µg/mL | MIC90 [1]: 0.038 µg/mL (≈ 0.118 µM) | MIC [7]: > 32 µg/mL | MIC [8]: > 32 µg/mL | MIC [9]: > 32 µg/mL | MIC [10]: > 32 µg/mL

COc1ccc(OCCNC(=O)c2c(C)nc3ccc(C)cn23)cc1
MIC [2]: > 32 µg/mL | MIC [3]: > 32 µg/mL | MIC [4]: > 32 µg/mL | MIC [5]: > 32 µg/mL | MIC [6]: > 32 µg/mL | MIC90 [1]: 0.031 µg/mL (≈ 0.0913 µM) | MIC [7]: > 32 µg/mL | MIC [8]: > 32 µg/mL | MIC [9]: > 32 µg/mL | MIC [10]: > 32 µg/mL

Cc1ccc2nc(C)c(C(=O)NCCOc3ccc(-c4ccccc4)cc3)n2c1
MIC90 [1]: 0.39 µg/mL (≈ 1.01 µM)

Cc1ccc2nc(C)c(C(=O)NCCOc3ccccc3)n2c1
Activity [11]: Non-Toxic | MIC [2]: > 32 µg/mL | MIC [3]: > 32 µg/mL | MIC [4]: > 32 µg/mL | MIC [5]: > 32 µg/mL | half-life [12]: 25.8 min | MRT [13]: 36.6 min | MIC [6]: > 32 µg/mL | AUC(0-inf) [14]: 453 ng·h/mL | Vd/F [15]: 33.8 L/kg | MIC90 [1]: 0.054 µg/mL (≈ 0.175 µM) | Cmax [16]: 655 ng/mL | Tmax [18]: 19.8 min | CL/F [19]: 919 mL/min/kg | MIC [7]: > 32 µg/mL | Activity [20]: Non-Toxic | MIC [8]: > 32 µg/mL | MIC [9]: > 32 µg/mL | MIC [10]: > 32 µg/mL

COc1cccc(OCCNC(=O)c2c(C)nc3cc(C)ccn23)c1
MIC90 [1]: 0.254 µg/mL (≈ 0.748 µM)

NNC(=O)c1ccncc1 [ISONIAZID]
MIC90 [1]: 0.049 µg/mL (≈ 0.357 µM)

CO[C@H]1/C=C/O[C@@]2(C)Oc3c(C)c(O)c4c(O)c(c(/C=N/N5CCN(C)CC5)c(O)c4c3C2=O)NC(=O)/C(C)=C\C=C\[C@H](C)[C@H](O)[C@@H](C)[C@@H](O)[C@@H](C)[C@H](OC(C)=O)[C@@H]1C [RIFAMPIN]
MIC90 [1]: 0.05 µg/mL (≈ 0.0608 µM)
